Calls of active or inactive are those of the source. No cut-off for these calls is given here.
Key:
[1] = molecular target: T1, Cannabinoid receptor 1 (Homo sapiens, UniProt P21554); assay: Displacement of [3H]CP-55940 from human recombinant CB1 receptor expressed in HEK293 cells; format: cell-based
Procedure, shortened: (§1)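 Membranes were from HEK-293 cells overexpressing human CB1 or CB2, with [3H]CP-55,940 as radioligand (Kd 0.18 nM CB1, 0.31 nM CB2). Test compound (1 nM-10 µM) was incubated 90 min at 30 °C. Displaced radioligand was counted by scintillation. Ki came from IC50 via Cheng-Prusoff, with triplicate points; single-concentration screens were run in duplicate.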

[2] = molecular target: T2, Cannabinoid receptor 2 (Homo sapiens, UniProt P34972); assay: Displacement of [3H]CP-55940 from human recombinant CB2 receptor expressed in HEK293 cells; format: cell-based; procedure, shortened: as §1
T2 sequence (P34972 whole entry): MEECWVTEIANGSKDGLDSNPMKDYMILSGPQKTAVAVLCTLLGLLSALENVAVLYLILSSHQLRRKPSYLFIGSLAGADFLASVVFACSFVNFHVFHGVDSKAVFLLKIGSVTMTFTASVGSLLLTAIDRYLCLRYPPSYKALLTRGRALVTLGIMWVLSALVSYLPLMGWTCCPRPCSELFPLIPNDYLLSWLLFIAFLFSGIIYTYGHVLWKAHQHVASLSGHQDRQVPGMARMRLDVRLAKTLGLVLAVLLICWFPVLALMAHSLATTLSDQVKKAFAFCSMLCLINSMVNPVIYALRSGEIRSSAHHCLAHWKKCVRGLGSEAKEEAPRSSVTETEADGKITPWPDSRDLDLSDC

[3] = molecular target: T3, Fatty-acid amide hydrolase 1 (Rattus norvegicus) (UniProt P97612); assay: Inhibition of FAAH in rat brain membrane assessed as [14C]anandamide hydrolysis at 50 uM by scintillation counting; format: cell membranes
T3 sequence (whole entry): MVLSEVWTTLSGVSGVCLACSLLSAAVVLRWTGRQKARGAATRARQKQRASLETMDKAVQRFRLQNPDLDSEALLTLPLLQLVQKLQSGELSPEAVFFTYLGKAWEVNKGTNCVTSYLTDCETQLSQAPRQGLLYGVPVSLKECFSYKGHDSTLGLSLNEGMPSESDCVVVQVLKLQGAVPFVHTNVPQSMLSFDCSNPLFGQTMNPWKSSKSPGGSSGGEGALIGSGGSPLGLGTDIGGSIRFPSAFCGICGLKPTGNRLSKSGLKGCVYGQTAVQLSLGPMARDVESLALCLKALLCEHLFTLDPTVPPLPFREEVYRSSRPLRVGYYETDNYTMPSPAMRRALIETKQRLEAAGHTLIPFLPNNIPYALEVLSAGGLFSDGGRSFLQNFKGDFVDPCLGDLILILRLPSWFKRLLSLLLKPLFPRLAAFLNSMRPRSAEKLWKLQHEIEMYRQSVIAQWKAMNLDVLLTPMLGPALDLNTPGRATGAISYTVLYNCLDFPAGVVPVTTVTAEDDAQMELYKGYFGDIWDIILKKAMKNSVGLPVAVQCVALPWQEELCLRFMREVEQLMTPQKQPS
Procedure, shortened: (§2)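 Enzyme source was a rat brain membrane pellet resuspended in 50 mM Tris-HCl, pH 9.0, 70 µg protein per assay. It was incubated with compound (10 or 50 µM) and [14C]anandamide (10000 cpm) for 30 min at 37 °C. After CHCl3/MeOH (1:1) extraction, [14C]ethanolamine in the aqueous phase was counted by scintillation. Points were run in duplicate.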

[4] = molecular target: T3, Fatty-acid amide hydrolase 1 (Rattus norvegicus); assay: Inhibition of FAAH in rat brain membrane assessed as [14C]anandamide hydrolysis at 10 uM by scintillation counting; format: cell membranes; procedure, shortened: as §2
[5] = molecular target: T1, Cannabinoid receptor 1; assay: Displacement of [3H]CP-55940 from human recombinant CB1 receptor expressed in HEK293 cells at 10 uM; format: cell-based
[6] = molecular target: T2, Cannabinoid receptor 2; assay: Displacement of [3H]CP-55940 from human recombinant CB2 receptor expressed in HEK293 cells at 10 uM; format: cell-based
[7] = molecular target: Prostaglandin G/H synthase 1 (Homo sapiens, UniProt P23219); assay: Inhibition of cyclooxygenase 1 in human whole blood assessed as thromboxane B2 level; format: tissue-based
Prostaglandin G/H synthase 1, sequence (P23219 whole entry): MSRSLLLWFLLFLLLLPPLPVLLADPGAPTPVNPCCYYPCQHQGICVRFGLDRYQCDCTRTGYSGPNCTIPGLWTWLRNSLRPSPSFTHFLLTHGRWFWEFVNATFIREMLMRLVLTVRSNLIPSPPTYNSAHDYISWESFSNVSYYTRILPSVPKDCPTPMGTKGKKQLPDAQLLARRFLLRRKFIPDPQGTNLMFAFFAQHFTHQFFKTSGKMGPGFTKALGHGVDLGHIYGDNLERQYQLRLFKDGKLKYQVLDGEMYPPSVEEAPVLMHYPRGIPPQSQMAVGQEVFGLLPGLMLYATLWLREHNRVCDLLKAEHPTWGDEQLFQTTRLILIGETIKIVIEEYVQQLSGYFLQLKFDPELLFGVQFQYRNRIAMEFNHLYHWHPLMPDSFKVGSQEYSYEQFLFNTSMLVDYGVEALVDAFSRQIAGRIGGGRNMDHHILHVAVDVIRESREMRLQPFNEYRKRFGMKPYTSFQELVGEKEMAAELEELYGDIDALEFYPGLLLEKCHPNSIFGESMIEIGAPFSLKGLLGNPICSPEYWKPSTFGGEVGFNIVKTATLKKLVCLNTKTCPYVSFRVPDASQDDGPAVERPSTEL
Procedure, shortened: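 Fresh whole blood came from a healthy volunteer free of NSAIDs for 2 weeks. 1 mL aliquots received test agent in DMSO and were left to clot for 1 h at 37 °C. Serum TXB2 was measured by GC-MS/MS, in quadruplicate.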

[8] = molecular target: T4, Prostaglandin G/H synthase 1 (Ovis aries) (UniProt P05979); assay: Inhibition of ovine cyclooxygenase 1 assessed as prostaglandin F2alpha level at 1 uM by enzyme immunoassay relative to control
T4 sequence (whole entry): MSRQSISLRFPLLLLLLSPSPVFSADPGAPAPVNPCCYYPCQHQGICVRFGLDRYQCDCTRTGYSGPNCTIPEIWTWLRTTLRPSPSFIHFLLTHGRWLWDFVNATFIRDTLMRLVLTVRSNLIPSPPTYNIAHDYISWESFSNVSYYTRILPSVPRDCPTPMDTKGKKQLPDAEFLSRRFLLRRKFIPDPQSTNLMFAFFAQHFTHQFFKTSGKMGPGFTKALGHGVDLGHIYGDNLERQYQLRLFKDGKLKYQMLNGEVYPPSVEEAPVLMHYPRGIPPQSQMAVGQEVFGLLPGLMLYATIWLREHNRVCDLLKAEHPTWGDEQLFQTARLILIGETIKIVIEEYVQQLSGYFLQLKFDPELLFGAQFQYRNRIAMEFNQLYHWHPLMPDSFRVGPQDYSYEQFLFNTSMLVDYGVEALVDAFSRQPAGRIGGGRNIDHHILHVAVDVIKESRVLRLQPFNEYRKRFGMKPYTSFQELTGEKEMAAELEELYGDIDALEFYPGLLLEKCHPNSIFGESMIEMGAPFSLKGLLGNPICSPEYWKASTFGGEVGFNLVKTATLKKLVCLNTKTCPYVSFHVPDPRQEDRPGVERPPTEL
Procedure, shortened: (§3)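 Isolated ovine COX-1 or human recombinant COX-2 was incubated with compound at 1 or 10 µM for 10 min at 37 °C. Buffer was 0.1 M Tris-HCl pH 8.0 with 5 mM EDTA and 2 mM phenol. PGH2 formed was reduced to PGF2α with stannous chloride for quantification. Ketoprofen (10 µM) served as reference; values are means of four experiments.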

[9] = molecular target: T4, Prostaglandin G/H synthase 1 (Ovis aries); assay: Inhibition of ovine cyclooxygenase 1 assessed as prostaglandin F2alpha level at 10 uM by enzyme immunoassay relative to control; procedure, shortened: as §3
[10] = molecular target: T5, Prostaglandin G/H synthase 2 (Homo sapiens) (UniProt P35354); assay: Inhibition of human recombinant cyclooxygenase 2 assessed as prostaglandin F2alpha level at 1 uM by enzyme immunoassay relative to control; procedure, shortened: as §3
T5 sequence (whole entry): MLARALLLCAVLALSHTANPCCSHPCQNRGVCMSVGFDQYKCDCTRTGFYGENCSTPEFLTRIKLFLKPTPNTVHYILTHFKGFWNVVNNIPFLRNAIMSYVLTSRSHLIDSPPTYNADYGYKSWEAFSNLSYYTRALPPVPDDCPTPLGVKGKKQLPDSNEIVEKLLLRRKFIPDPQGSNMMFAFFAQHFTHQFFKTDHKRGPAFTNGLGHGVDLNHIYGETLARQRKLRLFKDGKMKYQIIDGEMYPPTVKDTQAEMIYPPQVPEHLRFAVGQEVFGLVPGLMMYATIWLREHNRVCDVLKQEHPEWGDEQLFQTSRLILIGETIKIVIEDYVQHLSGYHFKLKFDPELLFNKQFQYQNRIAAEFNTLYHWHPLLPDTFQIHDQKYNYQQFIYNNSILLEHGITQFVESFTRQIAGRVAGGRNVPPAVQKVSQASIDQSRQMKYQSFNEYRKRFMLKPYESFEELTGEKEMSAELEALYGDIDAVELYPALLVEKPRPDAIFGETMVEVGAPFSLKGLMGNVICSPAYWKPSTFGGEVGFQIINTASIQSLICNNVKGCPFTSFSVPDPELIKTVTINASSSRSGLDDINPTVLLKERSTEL

[11] = species: Mus musculus; assay: Toxicity in C57BL/6 mouse assessed as loss of locomotor behavior; format: organism-based; conditions: in vivo
[12] = system: Mus musculus; assay: Antinociceptive activity against formalin-induced nociceptive behavior in C57BL/6 mouse assessed as mean licking time at 5 mg/kg, ip administered 15 mins prior to formalin challenge measured upto 10 mins relative to control; format: functional; conditions: route intraperitoneal
Procedure, shortened: (§4)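 C57BL/6 mice (n = 6-8 per group) were habituated 15-20 min in an observation chamber with mirrors, then given the compound ip at 6 µL/g in PBS/DMSO. Formalin (5%, 20 µL) went into the dorsal left hind paw 15 min later. Licking of the injected paw was summed over 0-10 min (phase 1) and 15-45 min (phase 2) and expressed as % of the vehicle control. Groups were compared by t test.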

[13] = system: Mus musculus; assay: Antinociceptive activity against formalin-induced nociceptive behavior in C57BL/6 mouse assessed as mean licking time at 10 mg/kg, ip administered 15 mins prior to formalin challenge measured upto 10 mins relative to control; format: functional; conditions: route intraperitoneal; procedure, shortened: as §4
[14] = system: Mus musculus; assay: Antinociceptive activity against formalin-induced nociceptive behavior in C57BL/6 mouse assessed as mean licking time at 50 mg/kg, ip administered 15 mins prior to formalin challenge measured upto 10 mins relative to control; format: functional; conditions: route intraperitoneal; procedure, shortened: as §4
[15] = system: Mus musculus; assay: Antinociceptive activity against formalin-induced nociceptive behavior in C57BL/6 mouse assessed as mean licking time at 5 mg/kg, ip administered 15 mins prior to formalin challenge measured after 15 to 45 mins relative to control; format: functional; conditions: route intraperitoneal; procedure, shortened: as §4
[16] = system: Mus musculus; assay: Antinociceptive activity against formalin-induced nociceptive behavior in C57BL/6 mouse assessed as mean licking time at 10 mg/kg, ip administered 15 mins prior to formalin challenge measured after 15 to 45 mins relative to control; format: functional; conditions: route intraperitoneal; procedure, shortened: as §4
[17] = system: Mus musculus; assay: Antinociceptive activity against formalin-induced nociceptive behavior in C57BL/6 mouse assessed as mean licking time at 50 mg/kg, ip administered 15 mins prior to formalin challenge measured after 15 to 45 mins relative to control; format: functional; conditions: route intraperitoneal; procedure, shortened: as §4
[18] = molecular target: T5, Prostaglandin G/H synthase 2 (Homo sapiens); assay: Inhibition of human recombinant cyclooxygenase 2 assessed as prostaglandin F2alpha level at 10 uM by enzyme immunoassay relative to control; procedure, shortened: as §3
[19] = molecular target: T6, Prostaglandin G/H synthase 2 (Homo sapiens, UniProt P35354); assay: Inhibition of cyclooxygenase 2 in human whole blood assessed as prostaglandin E2 level
T6 sequence (P35354 whole entry): T5 sequence (whole entry)

T1 sequence (P21554 whole entry): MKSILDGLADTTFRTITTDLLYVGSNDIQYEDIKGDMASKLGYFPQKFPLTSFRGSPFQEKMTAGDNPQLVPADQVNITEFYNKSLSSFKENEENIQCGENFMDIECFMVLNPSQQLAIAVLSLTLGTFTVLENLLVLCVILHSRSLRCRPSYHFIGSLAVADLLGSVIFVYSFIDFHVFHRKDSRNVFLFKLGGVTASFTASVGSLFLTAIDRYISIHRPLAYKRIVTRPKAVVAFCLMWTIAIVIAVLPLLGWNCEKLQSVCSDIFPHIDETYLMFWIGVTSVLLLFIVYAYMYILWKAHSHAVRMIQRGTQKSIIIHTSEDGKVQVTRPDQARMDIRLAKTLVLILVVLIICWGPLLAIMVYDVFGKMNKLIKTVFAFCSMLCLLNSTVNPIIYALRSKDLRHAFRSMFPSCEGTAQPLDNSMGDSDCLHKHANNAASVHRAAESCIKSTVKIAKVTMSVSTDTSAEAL

| SMILES | Ki [1] | Ki [2] | inhibition [3] | inhibition [4] | inhibition [9] | inhibition [18] | also measured |
| --- | --- | --- | --- | --- | --- | --- | --- |
| CCCCC/C=C\C/C=C\C/C=C\C/C=C\CCCC(=O)Nc1ccc(O)c(OC)c1 | 1.4 µM | 1 µM | 62% | 23% |  |  |  |
| CC(=O)Nc1ccc2[nH]ncc2c1 |  |  | 4% |  | 92% | 70% | Activity [5]: 1%; Activity [6]: 12%; Activity [7]: inactive; inhibition [8]: 97%; inhibition [10]: 80%; Activity [11]: Non-toxic; Activity [12]: 105%; Activity [13]: 142%; Activity [14]: 29%; Activity [15]: 94%; Activity [16]: 73%; Activity [17]: 38%; IC50 [19]: 107 µM |
| CCCCC/C=C\C/C=C\C/C=C\C/C=C\CCCC(=O)NCc1ccc(O)cc1 | 0.2 µM | 0.1 µM | 88% | 56% |  |  |  |
| CCCCC/C=C\C/C=C\C/C=C\C/C=C\CCCC(=O)Nc1ccc2[nH]ncc2c1 | 0.3 µM | 1 µM | 2% | 1% |  |  |  |
| CC(C(=O)O)c1cccc(C(=O)c2ccccc2)c1 (stereo not given) |  |  |  |  | 16% | 41% |  |
